# Bioassay records: PubChem BioAssay, Broad Institute
# The sample as a whole holds a higher share of hits than the screen did.
# PGC1a acetyl up – raises PGC1a acetylation signal in U2OS cells. U2OS PGC1a acetylation AlphaScreen, overnight. activation, % at 15.6 µM. 350,000 tested, 0.21% active. AID 651723;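 active = every replicate reaching activation of at least 50%, whatever the mean replicate activation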;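 also: hits raise the AlphaScreen acetylation signal above neutral controls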
#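 detection = AlphaScreen lysate read | assay system = U2OS cells expressing flag-PGC1a plus GCN5 | input = 7000 cells/well | dosing = one concentration | times = compound overnight at 37 °C, each detection step 1 h RT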
# Starred values were filed as active, the others as inactive.
SMILES,PGC1a acetyl up
Cc1ccc2nsnc2c1NC(=O)c1ccc([N+](=O)[O-])o1,-44
Cc1ccc(C(=O)N2CCN(c3ccc(NC(=S)NC(=O)c4cccs4)cc3)CC2)cc1,53*
O=C(Nc1ccccc1Cl)c1ccc([N+](=O)[O-])o1,66*
COc1ccc(-c2cnc3c(c2)C(=O)N([C@H](C)CO)C[C@H](C)[C@@H](CN(C)C(=O)C2CC2)O3)cc1,-111
Cc1nc2ccccc2n2c(O)c(CC(=O)O)cc12,-41
Cc1noc(C)c1NC(=O)N(C)C[C@H]1OCCCC[C@@H](C)Oc2ccc(NC(=O)Cc3ccccc3)cc2C(=O)N([C@@H](C)CO)C[C@@H]1C,-44
COc1ccccc1CN1C[C@@H]2N[C@H](C1)C2c1ccc(-c2ccccc2OC)cc1 (some centres not stated),70*
COC(=O)c1ccc2c(c1)C(C)(C)C(/C=C/c1ccccc1O)=[N+]2C,52*
C=CCNC(=O)c1ccc(CN2CCC(Cc3ccccc3)CC2)cc1,-48
OC[C@@H]1CN(Cc2ccccc2)C[C@H](n2cnc3c(NCc4ccc(F)cc4)ncnc32)O1,-44
O=C(Nc1cccc(C(F)(F)F)c1)c1sc(Cl)nc1C(F)(F)F,121*
CCOC(=O)N(O)c1ccc(C=Cc2ccccc2)cc1,-49
Cc1cc(C=O)c(C)n1-c1ccc(NC2CCCC2)c([N+](=O)[O-])c1,-50
CC(=O)Nc1nc(C)c(Oc2ccc(Cl)cc2)c(=O)[nH]1,-45
O=C(c1cccc(Cl)c1)N1CCN(c2ccc(N3CCOCC3)nn2)CC1,-46
COc1ccc(CC(CC(=O)O)C(=O)Nc2ccc(OC)cc2)cc1 (configuration not stated),50*
CCN1CCN(c2nnc(-c3ccccc3)c3ccccc23)CC1,-46
COc1cc(-c2cnc3c(NC=O)cc(-c4ccccc4Cl)cn23)cc(OC)c1OC,102*
OC(COc1ccc(CNCCc2ccc(C(F)(F)F)cc2)cc1)CN1CCCCC1 (configuration not stated),54*
C[C@H](NC(=O)C[C@H]1C[C@@H]2c3cc(NC(=O)Nc4ccc(C(F)(F)F)cc4)ccc3O[C@@H]2[C@@H](CO)O1)c1ccccc1,-44
CCOc1ccccc1CNC(=O)c1cc2oc3ccccc3c2n1C,88*
O=C(O)CSc1nnc(COc2cccc3ccccc23)o1,-42
Cc1ccc(-c2nnc(Nc3ccccc3)c3ccccc23)cc1S(=O)(=O)NCC1CCCO1 (configuration not stated),120*
CCOc1ccc2nc(NCCNC(=O)Nc3ccccc3)c(C#N)cc2c1,-64
CCCSc1nnc(Sc2nnnn2-c2ccccc2)s1,84*
SMILES,PGC1a acetyl up
Cc1ccc(NC(=S)/N=C(\N)Nc2nc(C)c3cc(C)c(C)cc3n2)cc1C,66*
C=CCn1c(C)nnc1SCC(=O)NC1CC1,-50
Cc1ccc(NC(=O)c2ccc([N+](=O)[O-])o2)cc1C,90*
COc1cc(-c2cnc3c(NC=O)cc(-c4ccccc4)cn23)cc(OC)c1OC,105*
Cc1ccc(NC(=O)CC2=NC(=O)C(CC(=O)Nc3ccccc3F)S2)cc1 (configuration not stated),-50
O=P(CCCCCCCCCP(=O)(c1ccccc1)c1ccccc1)(c1ccccc1)c1ccccc1,-78
Cc1ccccc1OCC(=O)N/N=C/c1cc2ccccc2nc1Cl,59*
CCn1c2ccccc2c2cc(/C=N/n3cn[nH]c3=S)ccc21,-42
Cc1cc(C)cc(N(CC(=O)NC2CC3CCC2C3)S(C)(=O)=O)c1 (configuration not stated),83*
O=C(Nc1ccc(Cl)c(Cl)c1)N[C@@H]1CC[C@H](CCn2cc(C3CC3)nn2)O[C@H]1CO,-43
Cc1cc(C(F)(F)F)n(-c2nc(C(=O)NNS(=O)(=O)c3ccccc3[N+](=O)[O-])cs2)n1,-110
CCN(CC)c1cc(Cl)nc(N)n1,-43
COc1ccc(-c2[nH]ncc2CN(C)C(C)c2ccon2)cc1F (configuration not stated),-80
Cc1cccc(NC(=O)c2ccc([N+](=O)[O-])o2)n1,66*
CO[C@H]1CN(C)C(=O)c2cc(NS(C)(=O)=O)ccc2OC[C@H](C)N(C(=O)NC(C)C)C[C@H]1C,-48
Cc1[nH]c2ccc(C(C)C)cc2c1CC(=O)O,-76
Cn1ncc(N=Cc2ccccc2)c1C(N)=O,-48
CCn1c(C)c(C)c2cc(C(=O)NCCN3CCOCC3)ccc21,-46
COc1ccc(/C=N/Nc2nncn2N)cc1Br,-69
COc1nc(OCCNS(=O)(=O)c2ccc(C)cc2)nc(N(C)C)n1,-52
CCOc1ccc(S(=O)(=O)N(C)C)cc1-c1nc2c(C(C)(C)C)nn(C)c2c(=O)[nH]1,-48
Fc1ccc(CN(Cc2ccccc2)C(c2cccs2)c2nnnn2C2CCCCC2)cc1 (configuration not stated),-42
COc1cccc(-n2c(Cc3cc(=O)[nH]c(=O)[nH]3)nnc2SCc2cccc(C(F)(F)F)c2)c1,-42
CCOC(=O)C(CC)(CC)C(=O)/C=C/c1ccc(Br)cc1,-57
CC1CC(C)CN(S(=O)(=O)c2ccc(C(=O)NCCCn3ccnc3)cc2)C1 (configuration not stated),580*
